An excerpt weighted towards active compounds, which were near 1.9% of everything screened.
NPY1 pot ag – NPY-Y1 receptor potentiators or agonists, primary screen, cell-based; Neuropeptide Y receptor type 1 (Homo sapiens), P25929; NPY-Y1 expressing cells, potentiator/agonist activation; activation, % at 3.6 µM; actives 0.37% (n = 220,000); in the data active means activation above about 33%, passing the limit was not always enough;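 further: cells stimulated with NPY at EC10 then isoproterenol at EC100; 0% = low agonist plus stimulus and 100% = saturating agonist plus stimulus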
NPY Y2 blocker – NPY-Y2 receptor antagonists, primary screen, cell-based | Neuropeptide Y receptor type 2 (Homo sapiens), P49146 | NPY-Y2 expressing cells, antagonist mode | inhibition, % at 2.7 µM | actives 0.99% (n = 140,000) | AID 793, 2007; in the data active means inhibition above about 17%;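 further: 0% = vehicle with agonist challenge and 100% = reference antagonist with challenge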
Target sequence (P49146 whole entry, looked up): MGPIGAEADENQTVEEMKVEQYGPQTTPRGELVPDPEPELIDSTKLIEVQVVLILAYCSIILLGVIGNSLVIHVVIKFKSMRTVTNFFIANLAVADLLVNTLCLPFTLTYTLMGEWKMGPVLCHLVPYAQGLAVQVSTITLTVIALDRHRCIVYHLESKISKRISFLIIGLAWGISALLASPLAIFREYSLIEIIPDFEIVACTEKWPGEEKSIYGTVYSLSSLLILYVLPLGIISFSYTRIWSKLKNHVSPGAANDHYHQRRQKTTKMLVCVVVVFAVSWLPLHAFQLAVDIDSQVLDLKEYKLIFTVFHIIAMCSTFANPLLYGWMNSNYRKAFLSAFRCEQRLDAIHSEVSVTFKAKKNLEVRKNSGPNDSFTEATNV
NPY2 pot ag – NPY-Y2 potentiators or agonists, primary screen, cell-based. Neuropeptide Y receptor type 2 (Homo sapiens), P49146. cells expressing NPY-Y2, potentiator/agonist read-out. activation, % at 3.6 µM. actives 0.45% (n = 220,000). AID 1359, 2008; in the data active means activation above about 27%;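 further: cells stimulated with NPY near EC25 plus isoproterenol at EC100; 0% = vehicle plus submaximal agonist and 100% = vehicle plus saturating agonist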
NPY-Y1 antag – NPY-Y1 receptor antagonists, primary screen, cell-based; actives 1% (n = 200,000); AID 1040, 2008; inhibition, % at 3.6 µM; HEK293-CNG Y1 cells, membrane potential fluorescence; NPY at EC95, then isoproterenol;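 active means inhibition above the campaign mean inhibition of all tested compounds plus 3 SD, cut at about 20% in these data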;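 further: 0% = DMSO wells given NPY plus isoproterenol and 100% = isoproterenol alone without NPY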
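Assay system: HEK293 Y1/CNG channel cell line; Doses: single compound dose of 3.6 µM, 0.4% DMSO; Timing: dye 3 h, compound 60 min room temperature, stimulation 45 min; Technique: Membrane-potential fluorescent dye readout; Measure: % inhibition of NPY effect.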
The depositor's hits bear a star; x = no result given.

SMILES	NPY1 pot ag	NPY Y2 blocker	NPY2 pot ag	NPY-Y1 antag
O=C1CCC(=O)N1c1nc2n(n1)C(c1ccccc1)C=C(c1ccc(Br)cc1)N2 (stereo not given)	89*	0	7	-6
COc1cc(C(=O)NNC2=NC(C)(C)Cc3cc(C)c(C)cc32)cc(OC)c1OC	-19	2	-1	3
CC(=O)NS(=O)(=O)c1ccc(NC(=S)NC(=O)Cc2ccccc2)cc1	11	x	2	3
COc1ccccc1Oc1cc(C#N)c(C#N)cc1-n1nnc2ccccc21	-36	19*	-19	46*
COCCn1c(=S)[nH]c2cc(C(=O)NCC3CCCO3)ccc2c1=O (stereo not given)	10	0	15	-3
COn1c(SCc2cccc(Cl)c2)nc2ccccc2c1=O	-56	17*	-5	22*
O=C(CN1C(=O)C2CC=CCC2C1=O)Nc1ccc(S(=O)(=O)Nc2nccs2)cc1 (stereo not given)	6	x	-5	x
CCOC(=O)c1c(C)[nH]c(C(=O)C(C)Sc2ccc(Cl)cc2)c1C (stereo not given)	-32	34*	-26	84*
CC(O)CNc1nc2ccccc2n1CC(=O)N1CCN(Cc2ccccc2)CC1 (stereo not given)	6	x	-6	2
CCC(C)OC(=O)C[N+](C)(C)CCOC1CC2CCC1(C)C2(C)C (stereo not given)	-25	x	-3	21*
O=[N+]([O-])c1ccc(N2CCN(S(=O)(=O)c3ccccc3)CC2)c2cccnc12	10	x	-4	-4
Cc1ccc(NC(=O)c2cc(Cl)nc3ccccc23)cc1	-66	21*	-62	31*
Cc1ccc(C2(c3ccc(C)cc3)CC2C(=O)Nc2ccc([N+](=O)[O-])cc2O)cc1 (stereo not given)	12	-3	45*	-5
CCNC(=S)N/N=C/c1cc(C)n(-c2ccc(Cl)cc2)c1C	-17	x	-15	6
c1ccc(Nc2c3c(nc4ccccc24)CCC3)cc1	-41	x	-37	20*
COCCNC(=O)CSc1nnc(-c2ccccc2F)n1Cc1ccccc1	-6	x	-13	-4
CCC(CC)NCC(O)COc1ccc(Br)cc1 (stereo not given)	-13	x	1	3
Fc1cccc(CN2CCN(c3nc4nonc4nc3NC3CC3)CC2)c1	-12	x	9	2
Cc1ccc(NC(=O)c2cc(N3CCOCC3)nc3ccccc23)cc1	-48	4	-26	12
Cn1c2ccccc2c2nnc(SCC(=O)NCc3ccoc3)nc21	10	x	-10	2
CCOC(=O)C(C)Sc1cc(CS(=O)(=O)c2ccccc2)nc(-c2ccccc2)n1 (stereo not given)	-30	13	-16	14
O=C(CNC(=O)Cc1ccc(Cl)cc1)NCc1ccco1	9	x	19	-7
COC(=O)c1ccc([C@@H]2C[C@H]3CN(Cc4cccnc4)C(=O)[C@]34CCCN24)cc1	-4	x	-13	4
OC(COCCOc1ccc(Br)cc1)CN1CCN(Cc2ccccc2)CC1 (stereo not given)	-29	10	-10	5
COc1cccc(NC(=S)N/N=C2/CCCCc3ccccc32)c1	-18	4	-8	5
SMILES	NPY1 pot ag	NPY Y2 blocker	NPY2 pot ag	NPY-Y1 antag
CC(C)CC(=O)Nc1c2c(nn1-c1ccc(F)cc1)CSC2	93*	3	100*	-4
CCN1CCN(c2cc(C)nc(-c3ccccc3O)n2)CC1	-2	x	-3	x
O=C(NCCN1CCOCC1)c1cnn2c(-c3ccccc3)cc(-c3ccccc3)nc12	-84	20*	-20	36*
CCOC(=O)CSc1nc2c(sc(=S)n2Cc2ccco2)c(=O)n1-c1ccccc1	-50	36*	-38	60*
COc1ccc(C(c2c[nH]c3ccccc23)c2c[nH]c3ccccc23)cc1O	32*	-4	39*	-8
Cc1cnc(C(=O)Nc2ccccc2-c2ccc(C)o2)cn1	101*	3	56*	4
CC(C)NCC(O)COc1ccc(CCOCC2CC2)cc1 (stereo not given)	96*	1	92*	-12
O=C(c1cnccn1)N(Cc1ccco1)C1(C(=O)NC2CCCC2)CCCCC1	4	33*	-3	42*
COc1cc(COCC(O)CN2CCN(CCN3C(=O)c4cccc5cccc(c45)C3=O)CC2)cc(OC)c1OC (stereo not given)	-2	1	7	-6
c1ccc(CN2c3ccccc3-c3nc4ccccc4n3C2c2ccccn2)cc1 (stereo not given)	-17	19*	-9	37*
Cc1cc(C)c2nc(N3CCN(C)CC3)c(C#N)cc2c1	-86	26*	-48	52*
CCCOCCOC(=O)c1[nH]c2c(c1C)C(=O)CC(c1cc(OC)ccc1OC)C2 (stereo not given)	-33	31*	-3	35*
Fc1ccc(NC(=S)Nc2ccccc2N2CCOCC2)cc1Cl	-7	x	-31	2
Cc1cc2ncn(-c3ncnc4sc(C)c(C)c34)c2cc1C	-18	4	-10	5
COc1ccc(CCNCC(O)Cn2c3ccccc3c3ccccc32)cc1OC (stereo not given)	22	x	17	6
CCN(CC)S(=O)(=O)c1ccc(C)c(NC(=O)CN2CCN(C)CC2)c1	5	x	-1	x
CCN(CC)C(=O)c1cc2c(=O)oc3ccccc3c2s1	69*	3	58*	0
COCCCNCCCOc1ccc(C)cc1Br	-28	2	-2	12
O=C(NC1CCCCC1)C(c1ccc2ncccc2c1)N(Cc1ccccc1)C(=O)c1cccs1 (stereo not given)	-1	25*	-27	24*
Cc1ccc(CNCC(O)(c2ccc(F)cc2)c2ccc(F)cc2)cc1	-59	19*	-31	23*
COc1cc(OC)c(NC(=O)c2ccccc2F)cc1Cl	-8	x	-3	9
CCOC(=O)c1cnc2c(-c3ccccc3OC)c(C)nn2c1C	-18	x	-15	4
Cc1ccc(C)c(OCC(O)CN2CCCCC2C)c1 (stereo not given)	101*	2	80*	-10
O=C(O)CCc1ccc(-c2ccccc2)n1Cc1ccco1	9	5	-11	10
O=[N+]([O-])c1cc(/C=N/NC(=S)Nc2ccccc2Cl)ccc1Cl	41*	x	36*	-7
SMILES	NPY1 pot ag	NPY Y2 blocker	NPY2 pot ag	NPY-Y1 antag
N=c1c2c(-c3ccccc3)c(-c3ccccc3)n(Cc3ccco3)c2ncn1CCO	-79	63*	-23	38*
O=C(C(c1ccccc1)c1ccccc1)N1CC[C@@]2(O)CCCC[C@H]2C1	9	x	6	x
CCCOC(=O)c1ccc(NC(=O)c2ccccc2OC)cc1	-49	x	-35	21*
O=c1ccc2ccc(OCc3nnc(-c4ccccc4Br)o3)cc2o1	-31	13	-6	6
Cn1c(N)c(C(=O)COC(=O)c2ccc3c(c2)C(=O)N(c2ccc(Cl)cc2)C3=O)c(=O)n(C)c1=O	-7	x	-2	2
c1ccc(COC(CN2CCCCCC2)CN2CCCCCC2)cc1	-22	x	-14	x
c1ccc(N2CCN(c3ncnc4c3oc3ccccc34)CC2)cc1	-14	22*	-24	23*
O=C(CSc1nnc(-c2ccccc2)n1-c1ccccc1)c1cccs1	49*	5	31*	-2
